Assay results as given in ChEMBL document CHEMBL1123469, “Synthesis and activity of 6-aryl-3-(hydroxypolymethyleneamino)pyridazines in animal models of epilepsy” (1986).

Legend:
Format in all cases: functional
[1] = test system: Mus musculus; experiment: Evaluated for the sedative property by the rotarod test at 100 mg/kg.
In short: (§1)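 Motor coordination was tested on the rotorod in groups of 10 female Swiss CD1 mice (18-23 g). Drug or vehicle was given orally, test compounds in dilute HCl (pH 3), 60 min before testing.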

[2] = test system: Mus musculus; experiment: Anticonvulsant activity when administered 100 mg/kg orally in mice Maximal electroshock (MES); conditions: route oral
In short: (§2)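 Female Swiss CD1 mice (18-23 g), groups of 10, were dosed orally at 20 mL/kg. Test compounds were given in dilute HCl (pH 3) and references in 5% gum tragacanth, 60 min before a 60-V alternating current for 0.3 s through corneal electrodes. Protection meant abolition of the hindlimb tonic extensor component.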

[3] = test system: Mus musculus; experiment: Evaluated for Bicuculline-induced seizures (anticonvulsant activity) when administered at 100 mg/kg orally in mice.; conditions: route oral
In short: (§3)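 Female Swiss CD1 mice (18-23 g) were dosed orally at 20 mL/kg, test compounds in dilute HCl (pH 3) and references in gum tragacanth. Protection against bicuculline- or pentylenetetrazole-induced clonic/tonic seizures and lethality was scored.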

[4] = test system: Mus musculus; experiment: Evaluated for Bicuculline-induced seizures (anticonvulsant activity) when administered orally in mice.; conditions: po; in short: as §3
[5] = test system: Mus musculus; experiment: Evaluated for Bicuculline-induced lethality (anticonvulsant activity) when administered orally in mice.; conditions: po
In short: (§4)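 Female Swiss albino CD1 mice (18-23 g), oral dosing (20 mL/kg); test compounds dissolved in dilute HCl (pH 3), reference drugs suspended in 5% gum tragacanth. Bicuculline challenge, scoring protection from seizures and from lethality. […] Weakly active agents reported as percent protected at the stated dose.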

[6] = organism: Mus musculus; experiment: Sedative property by the rotarod test; in short: as §1
[7] = test system: Mus musculus; experiment: Evaluated for anticonvulsant activity when administered orally in mice by Maximal electroshock (MES).; conditions: po; in short: as §2
[8] = test system: Mus musculus; experiment: Compound was evaluated for anticonvulsant activity when administered 250 mg/kg orally in mice Maximal electroshock (MES); conditions: route oral; in short: as §2
[9] = test system: Mus musculus; experiment: Compound was evaluated for Bicuculline-induced lethality (anticonvulsant activity) when administered 250 mg/kg orally in mice; conditions: route oral; in short: as §4
[10] = test system: Mus musculus; experiment: Compound was evaluated for Bicuculline-induced seizures (anticonvulsant activity) when administered 250 mg/kg orally in mice; conditions: route oral; in short: as §3
[11] = test system: Mus musculus; experiment: Compound was evaluated for the sedative property by the rotarod test at 250 mg/kg
In short: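 Rotorod motor-coordination test in female Swiss albino CD1 mice (18-23 g). Groups of 10 mice dosed with test drug or vehicle 60 min before testing; test compounds dissolved in dilute HCl (pH 3).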

[12] = test system: Mus musculus; experiment: Evaluated for Bicuculline-induced lethality (anticonvulsant activity) when administered 100 mg/kg orally in mice.; conditions: route oral; in short: as §4
[13] = test system: Mus musculus; experiment: Anticonvulsant activity in tonic seizures when administered orally in mice; conditions: po
[14] = test system: Mus musculus; experiment: Anticonvulsant activity in Maximal electroshock (MES) when administered orally in mice; conditions: po; in short: as §2
[15] = organism: Papio hamadryas; experiment: Antagonist activity to generalized seizures Photically induced seizures in senegalese Papio papio baboons
In short: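 Naturally photosensitive baboons of both sexes (4-7 kg) were dosed orally, test compounds in dilute HCl (pH 3) and references in 5% gum tragacanth, at 4 mL/kg. They were photically stimulated at hourly intervals afterwards, and the myoclonic response was graded after Killam. Threshold active dose is the first dose that protected at least two of four animals for at least 2 h.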

[16] = test system: Mus musculus; experiment: Anticonvulsant activity in Clonic seizures when administered orally in mice; conditions: po; in short: as §3
[17] = organism: Rattus norvegicus; experiment: Antagonist activity to generalized seizures kindled amygdaloid seizures in rats
In short: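 Male Sprague-Dawley rats (200-500 g), groups of 10, carried platinum electrodes in the right basolateral amygdala. They counted as kindled after stage-5 seizures on 3 consecutive days at 30-90 μA. A control stimulation was followed by an oral dose (5 mL/kg) and restimulation 1 h later. After-discharge duration and Racine seizure stage were compared with vehicle.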

[18] = organism: Mus musculus; experiment: Sedative properties by the rotarod test; in short: as §1
[19] = test system: Mus musculus; experiment: Compound was evaluated for Bicuculline-induced seizures (anticonvulsant activity)when administered orally in mice; conditions: po; in short: as §4

| SMILES | Protected [1] | Protected [2] | Protected [3] | ED50 [4] | ED50 [5] | also measured |
| --- | --- | --- | --- | --- | --- | --- |
| OC1CCCN(c2ccc(-c3ccccc3Cl)nn2)C1 (configuration not stated) | 0% | 15% | 0% | – | – | – |
| CNC(=O)OC1CCN(c2ccc(-c3ccc(Cl)cc3Cl)nn2)CC1 | – | – | – | 1.4 mg/kg | 1.4 mg/kg | ED50 [6]: 20 mg/kg; ED50 [7]: 5.5 mg/kg |
| Oc1ccc(-c2ccc(N3CCC(O)CC3)nn2)cc1 | – | – | – | – | – | Protected [8]: 25%; Protected [9]: 10%; Protected [10]: 0%; Protected [11]: 10% |
| Oc1ccccc1-c1ccc(N2CCC(O)CC2)nn1 | – | 0% | 0% | – | – | Protected [11]: 0% |
| OC1CCN(c2ccc(-c3ccsc3)nn2)CC1 | 0% | 80% | 10% | – | – | Protected [12]: 20% |
| O=C(OC1CCN(c2ccc(-c3ccccc3Cl)nn2)CC1)c1ccc(Cl)cc1 | 0% | 0% | 0% | – | – | – |
| CNC(=O)OC1CCN(c2ccc(-c3ccc(Cl)c(Cl)c3)nn2)CC1 | 0% | 50% | 0% | – | – | – |
| OC1CCN(c2ccc(-c3ccc(F)cc3)nn2)CC1 | 50% | – | 10% | – | – | – |
| O=[N+]([O-])c1ccc(-c2ccc(N3CCC(O)CC3)nn2)cc1 | – | 40% | – | 54 mg/kg | 57 mg/kg | – |
| Cc1cc(Cl)ccc1-c1ccc(N2CCC(O)CC2)nn1 | – | – | – | 10 mg/kg | 10 mg/kg | ED50 [6]: 64 mg/kg; ED50 [7]: 10 mg/kg |
| CNC(=O)OC1CCN(c2ccc(-c3cccc(Cl)c3)nn2)CC1 | 0% | 40% | 10% | – | – | Protected [12]: 0% |
| CC(C)(C)C(=O)OC1CCN(c2ccc(-c3ccccc3Cl)nn2)CC1 | 0% | 0% | 0% | – | – | – |
| OC1CCN(c2ccc(-c3cccc(Cl)c3)nn2)CC1 | 40% | – | 10% | – | – | Protected [12]: 40% |
| CNC(=O)OC1CCN(c2ccc(-c3cccs3)nn2)CC1 | 10% | 10% | 0% | – | – | Protected [12]: 20% |
| Cc1ccc(-c2ccc(N3CCC(O)CC3)nn2)c(Cl)c1 | – | – | – | 17 mg/kg | 16 mg/kg | ED50 [6]: 48 mg/kg; ED50 [7]: 21 mg/kg |
| CCCC(=O)OC1CCN(c2ccc(-c3ccc(Cl)cc3Cl)nn2)CC1 | – | – | – | 31 mg/kg | 30 mg/kg | ED50 [6]: 30 mg/kg; ED50 [7]: 50 mg/kg |
| CN(C)C(=O)OC1CCN(c2ccc(-c3ccccc3Cl)nn2)CC1 | – | – | – | – | 1.1 mg/kg | ED50 [6]: 8.4 mg/kg |
| OC1CCN(c2ccc(-c3cccc(C(F)(F)F)c3)nn2)CC1 | 50% | – | 0% | – | – | – |
| OC1CCN(c2ccc(-c3cccc4ccccc34)nn2)CC1 | 0% | – | 40% | – | – | Protected [12]: 0% |
| Cc1ccc(-c2ccc(N3CCC(O)CC3)nn2)cc1 | 0% | – | 0% | – | – | Protected [12]: 50%; ED50 [7]: 73 mg/kg |
| OC1CCN(c2ccc(-c3ccccc3Cl)nn2)C1 (configuration not stated) | 0% | 30% | 40% | – | – | – |
| NC(=O)N1c2ccccc2C=Cc2ccccc21 [CARBAMAZEPINE] | – | – | – | 29 mg/kg | 16 mg/kg | ED50 [13]: 21 mg/kg; ED50 [14]: 21 mg/kg; Threshold active dose [15]: 100 mg/kg; ED50 [16]: > 100 mg/kg; Threshold active dose [17]: 10 mg/kg; ED50 [18]: 95 mg/kg |
| OC1CCN(c2ccc(-c3ccc(Cl)cc3Cl)nn2)CC1 [ENDIXAPRINE] | – | – | – | 8.5 mg/kg | 8.5 mg/kg | ED50 [13]: 11 mg/kg; ED50 [14]: 14 mg/kg; Threshold active dose [15]: 50 mg/kg; ED50 [16]: 18 mg/kg; Threshold active dose [17]: 20 mg/kg; ED50 [18]: 34 mg/kg |
| OC1CCN(c2ccc(-c3ccccc3Cl)nn2)CC1 [LODAXAPRINE] | – | – | – | – | 34 mg/kg | ED50 [13]: 29 mg/kg; Threshold active dose [15]: 40 mg/kg; ED50 [16]: 77 mg/kg; Threshold active dose [17]: 20 mg/kg; ED50 [18]: 138 mg/kg |
| CCC1(c2ccccc2)C(=O)NC(=O)NC1=O [PHENOBARBITAL] | – | – | – | – | 5.2 mg/kg | ED50 [13]: 7 mg/kg; ED50 [19]: 5.8 mg/kg; ED50 [14]: 5.4 mg/kg; Threshold active dose [15]: 5 mg/kg; ED50 [16]: 15 mg/kg; Threshold active dose [17]: 20 mg/kg; ED50 [18]: 61 mg/kg |
| CCCC(CCC)C(=O)[O-].[Na+] [VALPROATE SODIUM] | – | – | – | 274 mg/kg | 246 mg/kg | ED50 [13]: 201 mg/kg; ED50 [14]: 324 mg/kg; Threshold active dose [15]: 300 mg/kg; ED50 [16]: 363 mg/kg; Threshold active dose [17]: 200 mg/kg; ED50 [18]: 406 mg/kg |
